Experimental findings from ChEMBL document CHEMBL1138238, “Synthesis and evaluation of 3-aryloxymethyl-1,2-dimethylindole-4,7-diones as mechanism-based inhibitors of NAD(P)H:quinone oxidoreductase 1 (NQO1) activity” (J Med Chem, 2007) are described below.

The target of assay [1] is NAD(P)H dehydrogenase [quinone] 1 (Homo sapiens) (UniProt P15559). The assay is described as follows: Inhibition of human recombinant NQO1 expressed in MIA PaCa2 cells at 5000 to 10000 nM after 1 hrs. The assay is classed as cell-based. To be noted: MIA PaCa-2. The essentials:
(§1)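 MIA PaCa-2 cells (1×10^6, plated the day before) exposed to indolequinone (1 nM–10 μM) in complete medium for 1 h. Cells then washed in PBS, scraped into 50 mM K phosphate pH 7.4 with 250 mM sucrose and 5 μM FAD, and sonicated on ice. NQO1 activity in sonicates measured as 0.2 mM NADH-dependent reduction of 40 μM DCPIP, read at 600 nm for 1 min at 32 °C.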

Assay [2] deals with MIA PaCa-2. The assay is described as follows: Cytotoxicity against human MIA PaCa2 cells after 72 hrs by MTT assay. The assay is classed as functional, cell-based. To be noted: MIA PaCa-2, 72 h.
The test system of assay [3] is MIA PaCa-2. The assay is described as follows: Cytotoxicity against human MIA PaCa2 cells after 4 hrs by MTT assay. The assay is classed as functional, cell-based. To be noted: MIA PaCa-2, 4 h.
In assay [4] the target is NAD(P)H dehydrogenase [quinone] 1 (Homo sapiens) (UniProt P15559). The assay is described as follows: Inhibition of human recombinant NQO1 expressed in MIA PaCa2 cells at 10 to 100 nM after 1 hrs. Type of assay: cell-based. To be noted: MIA PaCa-2. In short, it runs like this: as §1
Chain of NAD(P)H dehydrogenase [quinone] 1 (Homo sapiens) (P15559 whole entry): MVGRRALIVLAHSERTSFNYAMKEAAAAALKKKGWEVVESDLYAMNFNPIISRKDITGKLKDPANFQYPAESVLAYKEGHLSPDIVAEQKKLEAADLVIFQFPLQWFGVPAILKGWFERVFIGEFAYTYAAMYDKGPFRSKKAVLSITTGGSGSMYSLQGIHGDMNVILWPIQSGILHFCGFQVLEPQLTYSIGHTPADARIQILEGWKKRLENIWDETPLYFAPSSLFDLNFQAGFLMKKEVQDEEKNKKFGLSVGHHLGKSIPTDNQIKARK
Assay [5] has the same target. The assay is described as follows: Inhibition of human recombinant NQO1 expressed in MIA PaCa2 cells at <10 nM after 1 hrs. To be noted: MIA PaCa-2. The assay is classed as cell-based. The essentials: as §1

In the case of `COC1=CC(=O)c2c(COc3ccc(C(F)(F)F)cc3)c(C)n(C)c2C1=O`, the inhibition in assay [1] is above 90%. Also, the IC50 in the assay on MIA PaCa-2 [2] stood at 311 nM; with MIA PaCa-2 [3], 496 nM.
`COC1=CC(=O)c2c(COc3ccccn3)c(C)n(C)c2C1=O`: the values for the IC50 in the assay with MIA PaCa-2 [2] and with MIA PaCa-2 [3] were 2390 nM and 9580 nM, respectively. Moreover, in assay [4], the inhibition is above 90%.
As for `COC1=CC(=O)c2c(COc3ccc(N)cc3)c(C)n(C)c2C1=O`, the 50% inhibitory concentration (IC50) in the assay with MIA PaCa-2 [2] was found to be 160 nM; in the assay with MIA PaCa-2 [3], 504 nM.
For `O=[N+]([O-])c1ccccc1O` [NITROPHENOLATE] the same measures were 16400 nM and 6080 nM.
Turning to `Oc1ccc(F)cc1`, the IC50 with MIA PaCa-2 [2] was 13200 nM; in the assay on MIA PaCa-2 [3], 12400 nM.
The like results for `COC1=CC(=O)c2c(COc3ccccc3)c(C)n(C)c2C1=O` were, in that order, 409 nM and 4560 nM.
Regarding `N#Cc1ccc(O)cc1` [4-CYANOPHENOL], the IC50 with MIA PaCa-2 [2] is 73300 nM; with MIA PaCa-2 [3], 56800 nM.
In the case of `COC1=CC(=O)c2c(c(COc3cccc([N+](=O)[O-])c3)c(C)n2C)C1=O`, the IC50 in the assay with MIA PaCa-2 [2] was 258 nM; in the assay with MIA PaCa-2 [3], 352 nM. Besides, the inhibition in assay [4] was above 90%.
For the compound `Oc1ccc(C(F)(F)F)cc1`, the IC50 in the assay on MIA PaCa-2 [2] was found to be 32900 nM; in the assay on MIA PaCa-2 [3] it was 13100 nM.
As to `COC1=CC(=O)c2c(COc3ccccc3[N+](=O)[O-])c(C)n(C)c2C1=O`, the concentration for half-maximal inhibition (IC50) came out at 178 nM with MIA PaCa-2 [2] and 363 nM with MIA PaCa-2 [3]. The inhibition in assay [4] is above 90%.
Regarding `O=[N+]([O-])c1ccc(O)c([N+](=O)[O-])c1` [2,4-DINITROPHENOL], the IC50 in the assay with MIA PaCa-2 [2] amounted to 22100 nM; in the assay on MIA PaCa-2 [3] it was 15900 nM.
The like results for `COC1=CC(=O)c2c(COc3ccc(C#N)cc3)c(C)n(C)c2C1=O` were, in that order, 192 nM and 463 nM.
Consider `COC1=CC(=O)c2c(c(COc3ccc([N+](=O)[O-])cc3)c(C)n2C)C1=O`, for which the IC50 turned out to be 508 nM in the assay on MIA PaCa-2 [2] and 629 nM with MIA PaCa-2 [3]. For the same compound, in assay [4], the inhibition was above 90%.
For `O=[N+]([O-])c1cccc(O)c1` [3-NITRO-PHENOL], the half-maximal inhibitory concentration (IC50) was determined as 13900 nM in the assay with MIA PaCa-2 [2] and 7130 nM with MIA PaCa-2 [3].
Consider `COC1=CC(=O)c2c(c(COc3ccccc3)c(C)n2C)C1=O`, for which the IC50 in the assay on MIA PaCa-2 [2] came out at 962 nM; in the assay with MIA PaCa-2 [3], 1380 nM.
The like results for `Oc1cccnc1` were, in that order, 73100 nM and 56500 nM.
For the compound `COC1=CC(=O)c2c(c(COc3cccnc3)c(C)n2C)C1=O`, the IC50 with MIA PaCa-2 [2] was 562 nM; with MIA PaCa-2 [3] it was 904 nM. The inhibition in assay [4] was above 90%.
As for `Nc1ccc(O)cc1` [4-AMINOPHENOL], the 50% inhibitory concentration (IC50) in the assay with MIA PaCa-2 [2] was determined as 42200 nM; with MIA PaCa-2 [3], 42000 nM.
Regarding `COC1=CC(=O)c2c(c(COc3ccccn3)c(C)n2C)C1=O`, in assay [5], the inhibition was above 90%.
Consider `COC1=CC(=O)c2c(c(COc3ccncc3)c(C)n2C)C1=O`, for which the values for the IC50 with MIA PaCa-2 [2] and in the assay on MIA PaCa-2 [3] were 2170 nM and 2010 nM, respectively.
For `Oc1ccccn1` the same measures were 68800 nM and 68100 nM.
Consider `COC1=CC(=O)c2c(COc3ccc([N+](=O)[O-])cc3F)c(C)n(C)c2C1=O`, for which the IC50 is 417 nM in the assay with MIA PaCa-2 [2] and 529 nM in the assay on MIA PaCa-2 [3]. For the same compound, in assay [4], the inhibition is above 90%.
With `COC1=CC(=O)c2c(COc3cccnc3)c(C)n(C)c2C1=O`, the IC50 was 1820 nM in the assay on MIA PaCa-2 [2] and 2480 nM with MIA PaCa-2 [3].
Regarding `COC1=CC(=O)c2c(COc3ccncc3)c(C)n(C)c2C1=O`, the IC50 with MIA PaCa-2 [2] came out at 3270 nM; in the assay on MIA PaCa-2 [3], 2560 nM. The inhibition in assay [4] is above 90%.
For `COC1=CC(=O)c2c(COc3ccc([N+](=O)[O-])cc3)c(C)n(C)c2C1=O` the same measures were 355 nM, 638 nM and above 90%.
The like results for `COC1=CC(=O)c2c(COc3ccc(F)cc3F)c(C)n(C)c2C1=O` were, in that order, 75 nM, 255 nM and above 90%.
On to `COC1=CC(=O)c2c(c(C(C)Oc3ccc([N+](=O)[O-])cc3)c(C)n2C)C1=O` (stereo not given), for which the concentration for half-maximal inhibition (IC50) came out at 1700 nM with MIA PaCa-2 [2] and 1830 nM in the assay on MIA PaCa-2 [3].
The like results for `O=[N+]([O-])c1ccc(O)cc1` [P-NITROPHENOL] were, in that order, 13000 nM and 11000 nM.
In the case of `COC1=CC(=O)c2c(c(COc3ccc([N+](=O)[O-])cc3F)c(C)n2C)C1=O`, the IC50 in the assay with MIA PaCa-2 [2] was 3560 nM; with MIA PaCa-2 [3], 4650 nM.
In the case of `COC1=CC(=O)c2c(c(COc3ccccc3[N+](=O)[O-])c(C)n2C)C1=O`, the IC50 with MIA PaCa-2 [2] was found to be 104 nM; in the assay on MIA PaCa-2 [3], 345 nM.
Take `Oc1c(F)cc(F)cc1F`: the IC50 in the assay on MIA PaCa-2 [2] came out at 38100 nM; in the assay on MIA PaCa-2 [3], 36400 nM.
On to `Oc1ccncc1`, for which the values for the IC50 with MIA PaCa-2 [2] and in the assay with MIA PaCa-2 [3] were 17800 nM and 43200 nM, respectively.
Turning to `COC1=CC(=O)c2c(COc3ccc(F)cc3)c(C)n(C)c2C1=O`, in assay [1], the inhibition is above 90%. Further, the IC50 in the assay with MIA PaCa-2 [2] was 493 nM; in the assay with MIA PaCa-2 [3], 905 nM.
On to `Oc1ccc(F)cc1F`, for which the IC50 in the assay on MIA PaCa-2 [2] was 20800 nM; in the assay with MIA PaCa-2 [3], 14800 nM.
For the compound `Oc1ccccc1` [PHENOL], the IC50 came to 16000 nM with MIA PaCa-2 [2] and 16500 nM with MIA PaCa-2 [3].
For the compound `COC1=CC(=O)c2c(COc3c(F)cc(F)cc3F)c(C)n(C)c2C1=O`, the results for the IC50 in the assay with MIA PaCa-2 [2] and in the assay on MIA PaCa-2 [3] were 212 nM and 452 nM, respectively. Further, the inhibition in assay [4] was above 90%.
Turning to `O=[N+]([O-])c1ccc(O)c(F)c1`, the IC50 in the assay with MIA PaCa-2 [2] turned out to be 19200 nM; with MIA PaCa-2 [3], 14300 nM.
Turning to `COC1=CC(=O)c2c(COc3cccc([N+](=O)[O-])c3)c(C)n(C)c2C1=O`, the IC50 in the assay on MIA PaCa-2 [2] was found to be 257 nM; in the assay on MIA PaCa-2 [3], 351 nM. The inhibition in assay [4] was above 90%.
Turning to `COC1=CC(=O)c2c(c(COc3c(F)cc(F)cc3F)c(C)n2C)C1=O`, the results for the IC50 with MIA PaCa-2 [2] and in the assay with MIA PaCa-2 [3] were 86 nM and 427 nM, respectively.

The term inhibition denotes the share of the control response that was lost under treatment. A word on the IC50: it is the concentration needed to halve the response being measured. A high value points to lower potency.
